Results: ChEMBL document CHEMBL1152380, “The synthesis and biological evaluation of a novel series of C7 non-basic substituted fluoroquinolones as antibacterial agents” (2009)
In brackets after ≈: the same amount, converted by molar mass.

How the values were obtained:
Format in all cases: functional
[1] = system: Staphylococcus epidermidis; test: Antibacterial activity against Staphylococcus epidermidis ATCC 12228 by microbroth dilution technique
Procedure, shortened: (§1)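 MIC, taken as the lowest drug concentration that prevents visible growth, determined by broth microdilution following the National Committee for Clinical and Laboratory Standards method. Strains were reference strains from the American Type Culture Collection or clinical isolates from the hospital culture collection.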

[2] = system: Enterococcus faecalis; test: Antibacterial activity against Enterococcus faecalis ATCC 29212 by microbroth dilution technique; procedure, shortened: as §1
[3] = system: Streptococcus pneumoniae; test: Antibacterial activity against Streptococcus pneumoniae ATCC 49619 by microbroth dilution technique
Procedure, shortened: (§2)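 Broth microdilution run to the National Committee for Clinical and Laboratory Standards method. MIC is taken as the lowest drug concentration that prevents visible bacterial growth. Strains were clinical isolates from a hospital culture collection or ATCC reference strains.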

[4] = system: Streptococcus pneumoniae; test: Antibacterial activity against multidrug-resistant Streptococcus pneumoniae clinical isolates by microbroth dilution technique
[5] = system: Staphylococcus aureus; test: Antibacterial activity against Staphylococcus aureus ATCC 25923 by microbroth dilution technique; procedure, shortened: as §1
[6] = system: Staphylococcus aureus; test: Antibacterial activity against multidrug-resistant Staphylococcus aureus clinical isolates by microbroth dilution technique
[7] = system: Escherichia coli; test: Antibacterial activity against Escherichia coli ATCC 25922 by microbroth dilution technique; procedure, shortened: as §1
[8] = system: Pseudomonas aeruginosa; test: Antibacterial activity against Pseudomonas aeruginosa ATCC 27853 by microbroth dilution technique; procedure, shortened: as §2
[9] = system: Pseudomonas aeruginosa; test: Antibacterial activity against multidrug-resistant Pseudomonas aeruginosa clinical isolates by microbroth dilution technique; details: Pseudomonas aeruginosa; read-out: MIC
[10] = Staphylococcus epidermidis, ATCC 12228, read-out: MIC
[11] = Enterococcus faecalis, ATCC 29212, read-out: MIC
[12] = Streptococcus pneumoniae, ATCC 49619, read-out: MIC
[13] = Streptococcus pneumoniae, read-out: MIC
[14] = Staphylococcus aureus, ATCC 25923, read-out: MIC
[15] = Escherichia coli, ATCC 25922, read-out: MIC
[16] = Pseudomonas aeruginosa, ATCC 27853, read-out: MIC

SMILES	MIC [1, 10]	MIC [2, 11]	MIC [3, 12]	MIC [4, 13]	MIC [5, 14]	MIC [6]	MIC [7, 15]	MIC [8, 16]	MIC [9]	MIC [5]	MIC [3]	MIC [4]	MIC [1]	MIC [2]	MIC [7]	MIC [8]
O=C(O)c1cn(C2CC2)c2cc(N3CCNCC3)c(F)cc2c1=O [CIPROFLOXACIN]	0.5 µg/mL (≈ 1.51 µM)	0.5 µg/mL (≈ 1.51 µM)	–	–	–	–	–	–	–	–	–	–	–	–	–	–
CN[C@H](CC(C)C)C(=O)N[C@H]1C(=O)N[C@@H](CC(N)=O)C(=O)N[C@H]2C(=O)N[C@H]3C(=O)N[C@H](C(=O)N[C@H](C(=O)O)c4cc(O)cc(O)c4-c4cc3ccc4O)[C@H](O)c3ccc(c(Cl)c3)Oc3cc2cc(c3O[C@@H]2O[C@H](CO)[C@@H](O)[C@H](O)[C@H]2O[C@H]2C[C@](C)(N)[C@H](O)[C@H](C)O2)Oc2ccc(cc2Cl)[C@H]1O [VANCOMYCIN]	–	0.5 µg/mL (≈ 0.345 µM)	1 µg/mL (≈ 0.69 µM)	2 µg/mL (≈ 1.38 µM)	–	–	–	–	–	–	–	–	–	–	–	–
CC(C)(C)OC(=O)N1CC2CC1CN2c1nc2c(cc1F)c(=O)c(C(=O)O)cn2C1CC1 (stereo not drawn)	4 µg/mL (≈ 9 µM)	0.5 µg/mL (≈ 1.12 µM)	2 µg/mL (≈ 4.5 µM)	0.5 µg/mL (≈ 1.12 µM)	0.25 µg/mL (≈ 0.562 µM)	> 32 µg/mL	4 µg/mL (≈ 9 µM)	32 µg/mL (≈ 72 µM)	32 µg/mL (≈ 72 µM)	–	–	–	–	–	–	–
C[C@H](O)[C@@H]1C[C@@H](O)CN1c1nc2c(cc1F)c(=O)c(C(=O)O)cn2C1CC1	32 µg/mL (≈ 84.8 µM)	4 µg/mL (≈ 10.6 µM)	1 µg/mL (≈ 2.65 µM)	2 µg/mL (≈ 5.3 µM)	16 µg/mL (≈ 42.4 µM)	> 32 µg/mL	8 µg/mL (≈ 21.2 µM)	32 µg/mL (≈ 84.8 µM)	32 µg/mL (≈ 84.8 µM)	–	–	–	–	–	–	–
COC(=O)[C@@H]1C[C@@H](n2cc(Cc3ccccc3)nn2)CN1c1nc2c(cc1F)c(=O)c(C(=O)O)cn2C1CC1	> 32 µg/mL	16 µg/mL (≈ 30 µM)	4 µg/mL (≈ 7.51 µM)	8 µg/mL (≈ 15 µM)	> 32 µg/mL	> 32 µg/mL	32 µg/mL (≈ 60.1 µM)	32 µg/mL (≈ 60.1 µM)	32 µg/mL (≈ 60.1 µM)	–	–	–	–	–	–	–
O=C(O)c1cn(C2CC2)c2nc(N3CCC[C@H]3CO)c(F)cc2c1=O	8 µg/mL (≈ 23 µM)	0.5 µg/mL (≈ 1.44 µM)	0.5 µg/mL (≈ 1.44 µM)	0.5 µg/mL (≈ 1.44 µM)	0.5 µg/mL (≈ 1.44 µM)	> 32 µg/mL	2 µg/mL (≈ 5.76 µM)	32 µg/mL (≈ 92.1 µM)	32 µg/mL (≈ 92.1 µM)	–	–	–	–	–	–	–
O=C(O)c1cn(C2CC2)c2nc(N3C[C@H](O)C[C@H]3CO)c(F)cc2c1=O	> 32 µg/mL	4 µg/mL (≈ 11 µM)	8 µg/mL (≈ 22 µM)	8 µg/mL (≈ 22 µM)	16 µg/mL (≈ 44 µM)	> 32 µg/mL	32 µg/mL (≈ 88.1 µM)	32 µg/mL (≈ 88.1 µM)	32 µg/mL (≈ 88.1 µM)	–	–	–	–	–	–	–
O=C(O)c1cn(C2CC2)c2nc(N3CC4CC3C[S+]4[O-])c(F)cc2c1=O (stereo in doubt; 6.26)	–	–	–	–	–	–	–	–	32 µg/mL (≈ 84.8 µM)	1 µg/mL (≈ 2.65 µM)	0.125 µg/mL (≈ 0.331 µM)	0.125 µg/mL (≈ 0.331 µM)	1 µg/mL (≈ 2.65 µM)	0.25 µg/mL (≈ 0.662 µM)	0.5 µg/mL (≈ 1.32 µM)	16 µg/mL (≈ 42.4 µM)
